# Measurements published in ChEMBL document CHEMBL1255501, “Heteroresistance of Cryptococcus gattii to fluconazole” (2010).
# The source made the active and inactive calls. The calls are words filed in the database; no cut-off is given here.
# Legend:
# [1] = test system: Cryptococcus gattii species complex; assay: Antimicrobial activity against Cryptococcus gattii serotype C isolate H0058-1-1875 assessed as concentration required for heteroresistance; format: functional, Cryptococcus bacillisporus
# [2] = test system: Cryptococcus gattii species complex; assay: Antimicrobial activity against Cryptococcus gattii serotype C isolate H0058-1-1686 assessed as heteroresistant isolates at 4 ug/ml; format: functional, Cryptococcus bacillisporus
# How it was run: (§1)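 Population analysis: saline cell suspensions (1 × 103 to 4 × 10^3 CFU/ml) plated on plain YPD agar or YPD agar with various fluconazole concentrations; growth recorded after 72 h at 30°C; percentage of resistant subpopulation at each drug level calculated relative to drug-free plate growth.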
# [3] = test system: Cryptococcus gattii species complex; assay: Antimicrobial activity against Cryptococcus gattii serotype C isolate NIH257 assessed as heteroresistant isolates at 2 ug/ml; format: functional, Cryptococcus bacillisporus
# How it was run: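 Cell suspensions of 1 × 10^3 to 4 × 10^3 CFU/ml were made in sterile saline and plated on plain YPD agar or YPD agar with various fluconazole concentrations. Plates were incubated at 30°C for 72 h, and the percentage of resistant subpopulation emerging was recorded.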
# [4] = test system: Cryptococcus gattii species complex; assay: Antimicrobial activity against fluconazole-resistant Cryptococcus gattii serotype B isolate RB14 at 256 ug/ml; format: functional, organism-based; details: Cryptococcus bacillisporus
# [5] = test system: Cryptococcus gattii species complex; assay: Antimicrobial activity against Cryptococcus gattii serotype C isolate H0058-1-78 assessed as concentration required for heteroresistance; format: functional, Cryptococcus bacillisporus
# [6] = test system: Cryptococcus gattii species complex; assay: Antimicrobial activity against Cryptococcus gattii serotype C isolate NIH312 assessed as concentration required for heteroresistance; format: functional, Cryptococcus bacillisporus
# How it was run: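 […] on YPD agar at 4 to 128 μg/ml. The lowest drug concentration at which minor resistant subpopulations emerged within the patch was scored as the strain's level of heteroresistance.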
# [7] = test system: Cryptococcus gattii species complex; assay: Antimicrobial activity against Cryptococcus gattii serotype B isolate NIH367 assessed as heteroresistant isolates at 2 ug/ml; format: functional, Cryptococcus bacillisporus
# How it was run: (§2)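 Population analysis: cells suspended in sterile saline at 1 × 10³ to 4 × 10³ CFU/ml and plated on plain YPD agar or YPD agar with various fluconazole concentrations. Plates incubated at 30°C for 72 h. The resistant subpopulation at each concentration is recorded as a percentage of the population.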
# [8] = test system: Cryptococcus gattii species complex; assay: Antimicrobial activity against Cryptococcus gattii serotype C isolate H0058-1-78 assessed as heteroresistant isolates at 32 ug/ml; format: functional, Cryptococcus bacillisporus; how it was run: as §1
# [9] = test system: Cryptococcus gattii species complex; assay: Antimicrobial activity against Cryptococcus gattii serotype B isolate NIH200 assessed as heteroresistant isolates at 4 ug/ml; format: functional, Cryptococcus bacillisporus; how it was run: as §2
# [10] = test system: Cryptococcus gattii species complex; assay: Antimicrobial activity against Cryptococcus gattii serotype B isolate NIH189 assessed as heteroresistant isolates at 8 ug/ml; format: functional, Cryptococcus bacillisporus; how it was run: as §2
# [11] = test system: Cryptococcus gattii species complex; assay: Antimicrobial activity against Cryptococcus gattii serotype B isolate NIH412 assessed as heteroresistant isolates at 2 ug/ml; format: functional, Cryptococcus bacillisporus; how it was run: as §2
# [12] = test system: Cryptococcus gattii species complex; assay: Antimicrobial activity against Cryptococcus gattii serotype C isolate NIH18 assessed as heteroresistant isolates at 32 ug/ml; format: functional, Cryptococcus bacillisporus, serotype B isolate  NIH18; how it was run: as §1
# [13] = test system: Cryptococcus gattii species complex; assay: Antimicrobial activity against Cryptococcus gattii serotype B isolate RAM15 assessed as heteroresistant isolates at 16 ug/ml; format: functional, Cryptococcus bacillisporus; how it was run: as §1
# [14] = test system: Cryptococcus gattii species complex; assay: Antimicrobial activity against Cryptococcus gattii serotype B isolate NIH744 assessed as concentration required for heteroresistance; format: functional, Cryptococcus bacillisporus
# How it was run: (§3)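 Fluconazole spot test: 10-fold serial dilutions of each single-colony-purified strain spotted on YPD agar alone and YPD agar with fluconazole at 4 to 128 μg/ml. The level of heteroresistance to fluconazole (LHF) is the lowest drug concentration at which minor resistant subpopulations emerge within the spot.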
# [15] = test system: Cryptococcus gattii species complex; assay: Antimicrobial activity against Cryptococcus gattii serotype B isolate NIH409 assessed as heteroresistant isolates at 8 ug/ml; format: functional, Cryptococcus bacillisporus; how it was run: as §2
# [16] = test system: Cryptococcus gattii species complex; assay: Antimicrobial activity against fluconazole-resistant Cryptococcus gattii serotype B isolate RAM15 at 256 ug/ml; format: functional, organism-based; details: Cryptococcus bacillisporus
# [17] = test system: Cryptococcus gattii species complex; assay: Antimicrobial activity against Cryptococcus gattii serotype B isolate RB-3 assessed as concentration required for heteroresistance; format: functional, Cryptococcus bacillisporus
# [18] = test system: Cryptococcus gattii species complex; assay: Antimicrobial activity against Cryptococcus gattii serotype C isolate H0058-1-818 assessed as heteroresistant isolates at 2 ug/ml; format: functional, Cryptococcus bacillisporus; how it was run: as §1
# [19] = test system: Cryptococcus gattii species complex; assay: Antimicrobial activity against Cryptococcus gattii serotype B isolate NIH76 assessed as concentration required for heteroresistance; format: functional, Cryptococcus bacillisporus; how it was run: as §3
# [20] = test system: Cryptococcus gattii species complex; assay: Antimicrobial activity against Cryptococcus gattii serotype B isolate NIH189 assessed as heteroresistant isolates at 16 ug/ml; format: functional, Cryptococcus bacillisporus; how it was run: as §2
# [21] = test system: Cryptococcus gattii species complex; assay: Antimicrobial activity against Cryptococcus gattii serotype B isolate RB-9 assessed as concentration required for heteroresistance; format: functional, Cryptococcus bacillisporus
# [22] = test system: Cryptococcus deuterogattii; assay: Antimicrobial activity against Cryptococcus gattii serotype B isolate NIH444 assessed as heteroresistant isolates at 2 ug/ml; format: functional, Cryptococcus bacillisporus; how it was run: as §2
# [23] = test system: Cryptococcus gattii species complex; assay: Antimicrobial activity against Cryptococcus gattii serotype B isolate B4506 assessed as heteroresistant isolates at 2 ug/ml; format: functional, Cryptococcus bacillisporus; how it was run: as §2
# [24] = test system: Cryptococcus gattii species complex; assay: Antimicrobial activity against Cryptococcus gattii serotype C isolate NIH113 assessed as heteroresistant isolates at 16 ug/ml; format: functional, Cryptococcus bacillisporus; how it was run: as §1
# [25] = test system: Cryptococcus gattii species complex; assay: Antimicrobial activity against Cryptococcus gattii serotype B isolate NIH198 assessed as heteroresistant isolates at 8 ug/ml; format: functional, Cryptococcus bacillisporus; how it was run: as §2
# [26] = test system: Cryptococcus gattii species complex; assay: Antimicrobial activity against Cryptococcus gattii serotype C isolate H0058-1-1941 assessed as concentration required for heteroresistance; format: functional, Cryptococcus bacillisporus
smiles,measurement,setting,value
OC(Cn1cncn1)(Cn1cncn1)c1ccc(F)cc1F [FLUCONAZOLE],Activity,[1],32 µg/mL
same,Activity,[2],100%
same,Activity,[3],100%
same,Activity,[4],inactive
same,Activity,[5],32 µg/mL
same,Activity,[6],32 µg/mL
same,Activity,[7],100%
same,Activity,[8],2.3%
same,Activity,[9],0.1%
same,Activity,[10],100%
same,Activity,[11],100%
same,Activity,[12],0.44%
same,Activity,[13],100%
same,Activity,[14],32 µg/mL
same,Activity,[15],100%
same,Activity,[16],inactive
same,Activity,[17],8 µg/mL
same,Activity,[18],100%
same,Activity,[19],32 µg/mL
same,Activity,[20],0.7%
same,Activity,[21],32 µg/mL
same,Activity,[22],100%
same,Activity,[23],100%
same,Activity,[24],100%
same,Activity,[25],100%
same,Activity,[26],32 µg/mL
